# Measured values gathered from unrelated publications.
# Lines come from different studies, so protocols differ.
# Target: Calcium/calmodulin-dependent protein kinase type II subunit beta (CAMK2B, Homo sapiens, UniProt Q13554)
Structure (SMILES),assay,conditions,remaining binding [%]
C[C@H](c1ccnc(Nc2nc3ccc(-c4cc(N(C)C)ncn4)cc3[nH]2)c1)N1CCN(C(=O)CC(F)(F)F)CC1,"cell-free assay, competition with immobilised ligand",0.1 µM,92
COc1cnc(Nc2cccc(S(N)(=O)=O)c2)nc1N1CCN(c2ccccc2)CC1,"binding, competition with immobilised ligand",1 µM,83
O=C(NCCCN1CCOCC1)c1ccc(Nc2nccc(-c3cc4ccccc4s3)n2)cc1,"binding, competition with immobilised ligand",1 µM,83
CN(C)c1nccc(-c2cnn3ncccc23)n1,binding,1 µM,65
C[C@@H](c1cccc(C#N)c1)n1cc(Cl)cc(C(N)=O)c1=N,"cell-free assay, competition with immobilised ligand",1 µM,100
O=C(NCC1CCOCC1)c1n[nH]cc1NC(=O)c1c(F)cccc1F,"binding, competition with immobilised ligand",1 µM,75
CO[C@H]1CC[C@H](CNc2ccc(S(=O)(=O)NC(=O)c3ccc(N4CCN(CC5=C(c6ccc(Cl)cc6)CC(C)(C)CC5)CC4)cc3Oc3cnc4[nH]ccc4c3)cc2[N+](=O)[O-])CC1,"cell-free assay, competition with immobilised ligand",1 µM,80
Nc1ncc2c(n1)-c1c([nH]c3ccc(C#CC4CC4)cc13)CCCC2,"binding, competition with immobilised ligand",1 µM,100
N[C@H]1CCN(c2nccc(-c3cnn4ncccc34)n2)C1,binding,1 µM,100
COc1cnc(Nc2cccc(S(N)(=O)=O)c2)nc1N1CCN(c2ccccc2)C(=O)C1,"binding, competition with immobilised ligand",1 µM,100
CN(C)c1nccc(-c2cnc3ncccn23)n1,binding,1 µM,89
O=C(c1ccc(Nc2ncc(Cl)c(-c3ccc(Cl)s3)n2)cc1)N1CCC(N2CCCC2)CC1,"binding, competition with immobilised ligand",1 µM,87
C[C@@H]1CCN(c2nccc(-c3cnn4ncccc34)n2)C1,binding,1 µM,78
c1ccc(N2CCN(Cc3nc4ccccc4[nH]3)CC2)nc1,"cell-free assay, competition with immobilised ligand",1 µM,100
C[C@@H](c1ccc(-n2cnc3c(N)ncnc32)cc1)N1CCc2nn(C)c(Cc3ccccc3)c2C1=O,"binding, competition with immobilised ligand",0.1 µM,98
CN(C)c1ncc(F)c(-c2cnn3ncccc23)n1,binding,1 µM,65
O=C(c1ccc(Nc2ncc(Cl)c(-c3cc4ccccc4s3)n2)cc1)N1CCC(N2CCCC2)CC1,"binding, competition with immobilised ligand",1 µM,83
CS(=O)(=O)NCC[C@H](NC(=O)c1cncc2c1cnn2-c1ccc(F)cc1)c1ccnc(S(C)(=O)=O)c1,"cell-free assay, competition with immobilised ligand",1 µM,100
c1cnn2ncc(-c3ccnc(N4CCC45COC5)n3)c2c1,binding,1 µM,66
CN([C@@H]1CCc2c(CC(=O)O)c3cc(S(C)(=O)=O)ccc3n2C1)S(=O)(=O)c1ccc(F)cc1,"cell-free assay, competition with immobilised ligand",1 µM,100
COc1ncc2cc3ccccc3nc2c1C#N,"cell-free assay, competition with immobilised ligand",5 µM,87
